This passage reports MIC and Activity results from ChEMBL document CHEMBL1671759, “Thr202Ala in thyA is a marker for the Latin American Mediterranean lineage of the Mycobacterium tuberculosis complex rather than para-aminosalicylic acid resistance” (2010).

Values after ≈ are worked out from the molar mass of the structure shown. Active and inactive are the calls of the source. The rule behind the calls is not given here.

Assay [1] relates to Mycobacterium tuberculosis. Description: Antimicrobial activity against Mycobacterium tuberculosis LAM 7968/03 harboring thyA Thr202Ala single nucleotide polymorphism grown in Lowenstein-Jensen medium. The format is functional. In short, it runs like this: (§1)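 PAS MIC by conventional susceptibility testing on Löwenstein-Jensen medium at 0.063, 0.13, 0.25, 0.5 and 1.0 mg/liter PAS. Strains were drawn from the reference collection and cultivated at the Borstel Supranational Reference Laboratory.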

The test system of assay [2] is Mycobacterium tuberculosis. Description: Antimicrobial activity against Mycobacterium tuberculosis LAM 7968/03 harboring thyA Thr202Ala single nucleotide polymorphism grown in 7H9 broth assessed as decrease in bacterial growth at 0.125 to 2 ug/ml by spectrophotometry. The format is functional, organism-based. In short, it runs like this:
(§2)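 PAS growth curves in 7H9 broth with OADC (10%) and Tween 80 (0.05%), 37°C, rolling device. PAS was added at OD600 0.1 to 0, 0.13, 0.25, 0.5, 1.0 and 2.0 mg/liter. OD600 was read daily for 9 consecutive days, in triplicate. Curves are means of three independent experiments.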

Assay [3] deals with Mycobacterium tuberculosis. The assay is described as follows: Antimicrobial activity against Mycobacterium tuberculosis Beijing 1934/03 harboring thyA Thr202Ala single nucleotide polymorphism grown in 7H9 broth assessed as decrease in bacterial growth at 0.125 to 2 ug/ml by spectrophotometry. The assay is classed as functional, organism-based. In outline:
as §2

The test system of assay [4] is Mycobacterium tuberculosis. Description: Antimicrobial activity against Mycobacterium tuberculosis H37Rv 9679/00 harboring thyA Thr202Ala single nucleotide polymorphism grown in 7H9 broth assessed as decrease in bacterial growth at 0.125 to 2 ug/ml by spectrophotometry. The assay is classed as functional, organism-based. In short, it runs like this: as §2
The subject of assay [5] is Mycobacterium tuberculosis. Description: Antimicrobial activity against Mycobacterium tuberculosis H37Rv 9679/00 harboring thyA Thr202Ala single nucleotide polymorphism grown in Lowenstein-Jensen medium. The format is functional. In outline:
as §1

Assay [6] has as its system Mycobacterium tuberculosis. The assay is described as follows: Antimicrobial activity against Mycobacterium tuberculosis Haarlem 9532/03 harboring thyA Thr202Ala single nucleotide polymorphism grown in Lowenstein-Jensen medium. The assay is classed as functional. In outline: as §1
Assay [7] concerns Mycobacterium tuberculosis. The assay is described as follows: Antimicrobial activity against Mycobacterium tuberculosis LAM 8885/05 harboring thyA Thr202Ala single nucleotide polymorphism grown in 7H9 broth assessed as decrease in bacterial growth at 0.125 to 2 ug/ml by spectrophotometry. The format is functional, organism-based. In short, it runs like this: as §2
Assay [8] relates to Mycobacterium tuberculosis. Description: Antimicrobial activity against Mycobacterium tuberculosis Beijing 1934/03 harboring thyA Thr202Ala single nucleotide polymorphism grown in Lowenstein-Jensen medium. The assay is classed as functional. In short, it runs like this: as §1
The test system of assay [9] is Mycobacterium tuberculosis. The assay is described as follows: Antimicrobial activity against Mycobacterium tuberculosis Haarlem 9532/03 harboring thyA Thr202Ala single nucleotide polymorphism grown in 7H9 broth assessed as decrease in bacterial growth at 0.125 to 2 ug/ml by spectrophotometry. The format is functional, organism-based. In short, it runs like this: as §2

Assay [10] deals with Mycobacterium tuberculosis. Description: Antimicrobial activity against Mycobacterium tuberculosis LAM 8885/05 harboring thyA Thr202Ala single nucleotide polymorphism grown in Lowenstein-Jensen medium. The assay is classed as functional. In short, it runs like this: as §1

In general, MIC refers to the lowest concentration that inhibits growth of the organism.

In the case of `Nc1ccc(C(=O)O)c(O)c1` [AMINOSALICYLIC ACID], the MIC in assay [1], in assay [5], in assay [6], in [8] and in [10] was 0.5 ng/mL (≈ 3.27 nM) in each case. Moreover, the outcome in assay [2], in assay [3], in assay [4], in [7] and in assay [9] was Active.
